# Data as given in ChEMBL document CHEMBL4808192, “Synthesis and biological evaluation of novel imidazo[1,2-a]pyridine-oxadiazole hybrids as anti-proliferative agents: Study of microtubule polymerization inhibition and DNA binding” (Bioorg Med Chem, 2021).
# Activity calls are given as the source filed them. The calls are words filed in the database; no cut-off is given here.
# How the values were obtained:
# [1] = system: A549; assay: Antiproliferative activity against human A549 cells assessed as reduction in cell viability incubated for 48 hrs by MTT assay; type: functional, cell-based; settings: A549, 48 h
# Method in brief: (§1)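 Cells grown in medium with 10% FBS and 1% antibiotic-antimycotic at 37 °C, passaged at 80–90% confluence with 0.25% trypsin/1 mM EDTA. Seeded at 1000–4000 cells/well and grown overnight. Medium was then replaced and compounds added at various concentrations for 48 h. MTT (0.5 mg/mL) was added for 4 h at 37 °C, formazan dissolved in DMSO and absorbance read at 570 nm. IC50 is the 50% inhibitory concentration.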
# [2] = system: DU-145; assay: Antiproliferative activity against human DU-145 cells assessed as reduction in cell viability incubated for 48 hrs by MTT assay; type: functional, cell-based; settings: DU-145, 48 h; method in brief: as §1
# [3] = system: PC-3; assay: Antiproliferative activity against human PC-3 cells assessed as reduction in cell viability incubated for 48 hrs by MTT assay; type: functional, cell-based; settings: PC-3, 48 h; method in brief: as §1
# [4] = system: Calf thymus DNA; assay: Binding affinity to calf thymus DNA measured every 5 mins by UV-Vis spectroscopic analysis; parameters: species or system Bos taurus
# Method in brief: (§2)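 UV–Vis titration at 25 °C in a 1 cm quartz cuvette. Compound at about 10 μM (1 mM stock in 1:1 DMSO:water). CT-DNA (1 mM stock in 100 mM Tris-HCl pH 7.0) added about 0.5 μM at a time until the band was unchanged over five successive additions. Spectra recorded from 200 to 400 nm.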
# [5] = system: HEK293; assay: Cell cycle arrest in human HEK293 cells assessed as accumulation of cells at G2/M phase at 2.8 uM measured after 48 hrs by propidium iodide staining based FACS cytometry analysis (reference value: 16.1%); settings: hek293, 48 h
# [6] = system: Calf thymus DNA; assay: Binding affinity to calf thymus DNA assessed as increase in viscosity at 15 uM by Ostwald viscometric analysis; settings: Bos taurus
# Method in brief: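 Ostwald viscometer in a 25 °C water bath. CT-DNA (150 μM, in 100 mM Tris-HCl pH 7.0) was measured alone, then after mixing with compound at 15 μM. EtBr and Hoechst 33342 complexes with CT-DNA served as controls.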
# [7] = system: A549; assay: Cell cycle arrest in human A549 cells assessed as accumulation of cells at S phase at 2.8 uM measured after 48 hrs by propidium iodide staining based FACS cytometry analysis (reference value: 12.7%); type: functional
# [8] = species: Sus scrofa; assay: Inhibition of pig brain tubulin polymerization at 2 uM incubated for 1 hr by fluorescence based analysis relative to control; type: tissue-based
# Method in brief: (§3)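 Cell-free fluorescence kit assay with porcine brain tubulin (2 mg/mL) in 80 mM PIPES pH 6.9, 2.0 mM MgCl2, 0.5 mM EGTA, 1.0 mM GTP and glycerol. Compound tested at 0.5, 1, 2, 4 and 8 μM, with a DMSO vehicle and a 3 μM podophyllotoxin reference. Polymerization followed at excitation 360/emission 440 nm for 1 h at 37 °C. Inhibition taken relative to vehicle; IC50 is the concentration giving 50% inhibition of assembly.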
# [9] = Selectivity index, ratio of IC50 for human HEK293 cells to IC50 for human A549 cells assessed as reduction in cell viability measured after 48 hrs by MTT assay; type: toxicity; settings: HEK293 cells versus A549 cells, read-out: Ratio IC50
# [10] = system: HEK293; assay: Cell cycle arrest in human HEK293 cells assessed as accumulation of cells at S phase at 2.8 uM measured after 48 hrs by propidium iodide staining based FACS cytometry analysis (reference value: 18.8%); settings: hek293, 48 h
# [11] = species: Sus scrofa; assay: (§4) Inhibition of pig brain tubulin polymerization incubated for 1 hr by fluorescence based analysis; type: tissue-based; method in brief: as §3
# [12] = as §4; type: tissue-based, Sus scrofa; method in brief: as §3
# [13] = molecular target: Tubulin (Homo sapiens) (UniProt P68371+Q9H4B7+P0DPH7+P68366+Q13509+Q71U36+P04350+Q3ZCM7+P07437+P68363+Q9BQE3+Q6PEY2+Q13885+Q9BVA1+Q9BUF5); assay: Inhibition of tubulin polymerization in human A549 cells assessed as disruption of microtubule network at IC50 measured after 48 hrs by confocal microscopic analysis; type: cell-based
# [14] = system: Calf thymus DNA; assay: Binding affinity to calf thymus DNA assessed as decrease in positive peak intensity at compound:DNA concentration ratio of 1:1 to 1:2 by CD spectroscopy; settings: Bos taurus
# Method in brief: (§5)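 Circular dichroism of CT-DNA (10 × 10^-6 M) in 100 mM Tris-HCl pH 7.0 at 25 °C. Spectra taken from 220 to 320 nm at CT-DNA:compound molar ratios of 1:0, 1:1 and 1:2. Each spectrum is the average of three scans.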
# [15] = system: A549; assay: Cell cycle arrest in human A549 cells assessed as accumulation of cells at G0/G1 phase at 2.8 uM measured after 48 hrs by propidium iodide staining based FACS cytometry analysis (reference value: 73%); type: functional
# [16] = species: Sus scrofa; assay: Inhibition of pig brain tubulin polymerization at 1 uM incubated for 1 hr by fluorescence based analysis relative to control; type: tissue-based; method in brief: as §3
# [17] = species: Sus scrofa; assay: Inhibition of pig brain tubulin polymerization at 0.5 uM incubated for 1 hr by fluorescence based analysis relative to control; type: tissue-based; method in brief: as §3
# [18] = species: Sus scrofa; assay: Inhibition of pig brain tubulin polymerization at 8 uM incubated for 1 hr by fluorescence based analysis relative to control; type: tissue-based; method in brief: as §3
# [19] = Selectivity index, ratio of IC50 for human HEK293 cells to IC50 for human PC-3 cells assessed as reduction in cell viability measured after 48 hrs by MTT assay; type: toxicity; settings: HEK293 cells versus PC-3 cells, read-out: Ratio IC50
# [20] = Induction of apoptosis in human HEK293 cells assessed as viable cells at 2.8 uM measured after 48 hrs by Annexin V-FITC/Propidium iodide staining based flowcytometry analysis (reference value: 80.2%); type: cell-based; settings: read-out: Activity
# [21] = system: HEK293; assay: Cytotoxicity against human HEK293 cells assessed as reduction in cell viability incubated for 48 hrs by MTT assay; type: cell-based; settings: HEK293, 48 h; method in brief: as §1
# [22] = system: A549; assay: Induction of apoptosis in human A549 cells assessed as viable cells at 2.8 uM measured after 48 hrs by Annexin V-FITC/Propidium iodide staining based flowcytometry analysis (reference value: 83.1%); type: functional; settings: read-out: Activity
# [23] = species: Sus scrofa; assay: Inhibition of pig brain tubulin polymerization at 4 uM incubated for 1 hr by fluorescence based analysis relative to control; type: tissue-based; method in brief: as §3
# [24] = Selectivity index, ratio of IC50 for human HEK293 cells to IC50 for human DU-145 cells assessed as reduction in cell viability measured after 48 hrs by MTT assay
# [25] = system: A549; assay: Induction of apoptosis in human A549 cells assessed as pre and post apoptotic cells at 2.8 uM measured after 48 hrs by Annexin V-FITC/Propidium iodide staining based flowcytometry analysis (reference value: 0.1%); type: functional
# [26] = system: A549; assay: Cell cycle arrest in human A549 cells assessed as accumulation of cells at G2/M phase at 2.8 uM measured after 48 hrs by propidium iodide staining based FACS cytometry analysis (reference value: 10.1%); type: functional
# [27] = system: HEK293; assay: Cell cycle arrest in human HEK293 cells assessed as accumulation of cells at G0/G1 phase at 2.8 uM measured after 48 hrs by propidium iodide staining based FACS cytometry analysis (reference value: 64.1%); settings: hek293, 48 h
# [28] = system: Calf thymus DNA; assay: Binding affinity to calf thymus DNA assessed as hyperchromicity at 10 uM measured every 5 mins by UV-Vis spectroscopic analysis; settings: Bos taurus; method in brief: as §2
# [29] = system: HEK293; assay: Induction of apoptosis in human HEK293 cells assessed as pre and post apoptotic cells at 2.8 uM measured after 48 hrs by Annexin V-FITC/Propidium iodide staining based flowcytometry analysis (reference value: 0.2%); type: cell-based; settings: hek293, 48 h
# [30] = system: Calf thymus DNA; assay: Binding affinity to calf thymus DNA assessed as hypochromicity at 10 uM measured every 5 mins by fluorescence titration analysis; settings: Bos taurus
# Method in brief: (§6)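 Fluorescence titration at 25 °C in a 1 cm quartz cuvette. Compound held at 10 μM while CT-DNA was added about 0.5 μM per step. Excitation 250 nm, emission scanned 300–500 nm with the peak followed at 360 nm. Each spectrum is the average of three scans. Cuvettes washed with water and about 0.1 N nitric acid between runs.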
# [31] = system: A549; assay: Cell cycle arrest in human A549 cells assessed as accumulation of cells at subG1 phase at 2.8 uM measured after 48 hrs by propidium iodide staining based FACS cytometry analysis (reference value: 4.2%); type: functional
# [32] = system: HEK293; assay: Cell cycle arrest in human HEK293 cells assessed as accumulation of cells at sub-G1 phase at 2.8 uM measured after 48 hrs by propidium iodide staining based FACS cytometry analysis (reference value: 1%); settings: hek293, 48 h
# [33] = system: Calf thymus DNA; assay: Binding affinity to calf thymus DNA assessed as decrease in negative peak intensity at compound:DNA concentration ratio of 1:1 to 1:2 by CD spectroscopy; settings: Bos taurus; method in brief: as §5
# [34] = system: Calf thymus DNA; assay: Binding affinity to calf thymus DNA assessed as absorption peak between 310 and 312 nm at 10 uM measured every 5 mins by UV-Vis spectroscopic analysis; settings: Bos taurus; method in brief: as §2
# [35] = system: Calf thymus DNA; assay: Binding affinity to calf thymus DNA assessed as emission spectra at 360 nm at 10 uM measured every 5 mins by fluorescence titration analysis; settings: Bos taurus; method in brief: as §6
structure (smiles),measurement,setting,value
Clc1ccc(-c2nnc(-c3cn4ccccc4n3)o2)cc1,IC50,[1],32.4 µM
same,IC50,[2],32.8 µM
same,IC50,[3],33.7 µM
Cc1cc(Br)c2nc(-c3nnc(-c4ccc(N(C)C)cc4)o3)cn2c1,IC50,[1],10.8 µM
same,IC50,[2],12.8 µM
same,IC50,[3],11.2 µM
COc1cc(-c2nnc(-c3cn4cccc(C)c4n3)o2)cc(OC)c1OC,IC50,[1],9.9 µM
same,IC50,[2],11.2 µM
same,IC50,[3],10.9 µM
COc1ccc(-c2nnc(-c3cn4cccc(C)c4n3)o2)cc1OC,IC50,[1],10.9 µM
same,IC50,[2],11.8 µM
same,IC50,[3],11.5 µM
Brc1ccc(-c2nnc(-c3cn4ccccc4n3)o2)cc1,IC50,[1],> 50 µM
same,IC50,[2],> 50 µM
same,IC50,[3],> 50 µM
Cc1cccn2cc(-c3nnc(-c4ccccc4)o3)nc12,IC50,[1],23.4 µM
same,IC50,[2],21.8 µM
same,IC50,[3],22.8 µM
Cc1cccn2cc(-c3nnc(-c4ccc(Br)cc4)o3)nc12,IC50,[1],34.7 µM
same,IC50,[2],38.9 µM
same,IC50,[3],37.8 µM
COc1cc(-c2nnc(-c3cn4ccccc4n3)o2)cc(OC)c1OC,IC50,[1],2.8 µM
same,Kd,[4],0.042 µM
same,Activity,[5],15.7%
same,Activity,[6],Active
same,Activity,[7],6.9%
same,inhibition,[8],21.7%
same,selectivity ratio at 48 h,[9],29
same,Activity,[10],18.8%
same,inhibition,[11],Dose-Dependent Effect
same,IC50,[12],3.45 µM
same,inhibition,[13],Active
same,Activity,[14],Active
same,Activity,[15],74.5%
same,inhibition,[16],11.5%
same,inhibition,[17],4.6%
same,inhibition,[18],81.2%
same,selectivity ratio at 48 h,[19],25.4
same,"viability at 48 h, 2.8 µM",[20],18.5%
same,IC50,[2],4.5 µM
same,IC50,[21],89 µM
same,viability at 2.8 µM,[22],4.3%
same,inhibition,[23],60.1%
same,Ratio IC50,[24],19.7
same,Activity,[25],86.5%
same,Activity,[26],17.1%
same,Activity,[27],63.2%
same,Activity,[28],Active
same,Activity,[29],74.5%
same,Activity,[30],Active
same,Activity,[31],1.3%
same,Activity,[32],2.1%
same,Activity,[33],Active
same,Activity,[34],Active
same,Activity,[35],Active
same,IC50,[3],3.5 µM
